Experimental data from ChEMBL document CHEMBL1649125, “Efficacy of the novel diamidine compound 2,5-Bis(4-amidinophenyl)- furan-bis-O-Methlylamidoxime (Pafuramidine, DB289) against Trypanosoma brucei rhodesiense infection in vervet monkeys after oral administration” (2009).
The source made the active and inactive calls. The calls are words filed in the database; no cut-off is given here.

Legend:
[1] = tested on: Trypanosoma brucei rhodesiense; assay: Antitrypanosomal activity against Trypanosoma brucei rhodesiense infected in vervet monkey 484 assessed as time to detect CSF parasitosis at 1 mg/kg, po administered on day 7 post infection for 5 days measured after 14 to 21 days by microscopy; assay type: functional
Procedure, shortened: (§1)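 Trypanosomes and white cells in free-flowing CSF were counted by hemocytometer. Negative CSF was centrifuged and re-examined. Samples still negative were inoculated at 0.2 ml intraperitoneally into two mice each. Drug was given once daily by oral gavage: 5 days from day 7 p.i., or 10 days from day 28 p.i.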

[2] = tested on: Trypanosoma brucei rhodesiense; assay: Antitrypanosomal activity against Trypanosoma brucei rhodesiense infected in vervet monkey 484 assessed as time to detect parasitemia in wet films of blood at 1 mg/kg, po administered on day 7 post infection for 5 days by hematocrit centrifugation technique; assay type: functional
Procedure, shortened: (§2)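 Parasitemia was monitored from 3 days p.i. in ear-prick or inguinal venous blood. Methods were wet-film microscopy (detection limit 10^5 trypanosomes/ml) and hematocrit centrifugation technique (detection limit 10^3 trypanosomes/ml). Drug was given once daily by oral gavage: 5 days from day 7 p.i., or 10 days from day 28 p.i.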

[3] = tested on: Trypanosoma brucei rhodesiense; assay: Antitrypanosomal activity against Trypanosoma brucei rhodesiense infected in vervet monkey 478 assessed as cure from infection at 10 mg/kg, po administered on day 14 post infection for 5 days
[4] = tested on: Trypanosoma brucei rhodesiense; assay: Antimicrobial activity against Trypanosoma brucei rhodesiense infected in vervet monkeys assessed as cure from infection at 3 mg/kg, po administered on day 7 post infection for 5 days; assay type: functional, organism-based; set-up: dose 3 mg/kg
Procedure, shortened: (§3)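 Vervet monkeys (n=3 per group), infected with T. b. rhodesiense KETRI 2537. Dosed by oral gavage with a suspension once daily for 5 consecutive days from day 7 p.i. Cure meant no trypanosomes over 180 days p.t. in blood (wet film, HCT) or CSF (hemocytometer, centrifugation), with mouse subinoculation of negative samples.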

[5] = tested on: Trypanosoma brucei rhodesiense; assay: Antimicrobial activity against Trypanosoma brucei rhodesiense infected in vervet monkeys assessed as cure from infection at 1 mg/kg, po administered on day 7 post infection for 5 days; assay type: functional, organism-based; set-up: dose 1 mg/kg; procedure, shortened: as §3
[6] = tested on: Trypanosoma brucei rhodesiense; assay: Antitrypanosomal activity against Trypanosoma brucei rhodesiense infected in vervet monkey 471 assessed as time to detect CSF parasitosis at 10 mg/kg, po administered on day 14 post infection for 5 days measured after 14 to 21 days by microscopy; assay type: functional, organism-based; set-up: dose 10 mg/kg
[7] = tested on: Trypanosoma brucei rhodesiense; assay: Antitrypanosomal activity against Trypanosoma brucei rhodesiense infected in vervet monkey 486 assessed as cure from infection at 10 mg/kg, po administered on day 7 post infection for 5 days; assay type: functional, organism-based; set-up: dose 10 mg/kg; procedure, shortened: as §3
[8] = tested on: Trypanosoma brucei rhodesiense; assay: Antitrypanosomal activity against Trypanosoma brucei rhodesiense infected in vervet monkey 482 assessed as time to detect parasitemia at 3 mg/kg, po administered on day 7 post infection for 5 days; assay type: functional; procedure, shortened: as §2
[9] = tested on: Trypanosoma brucei rhodesiense; assay: Antitrypanosomal activity against Trypanosoma brucei rhodesiense infected in vervet monkey 501 assessed as time to detect parasitemia in wet films of blood at 10 mg/kg, po administered on day 28 post infection for 10 days by hematocrit centrifugation technique; assay type: functional; procedure, shortened: as §2
[10] = tested on: Trypanosoma brucei rhodesiense; assay: Antitrypanosomal activity against Trypanosoma brucei rhodesiense infected in vervet monkey 501 assessed as time to detect parasitemia at 10 mg/kg, po administered on day 28 post infection for 10 days; assay type: functional; procedure, shortened: as §2
[11] = tested on: Trypanosoma brucei rhodesiense; assay: Antitrypanosomal activity against Trypanosoma brucei rhodesiense infected in vervet monkey assessed as body weight change at 1 mg/kg, po administered on day 7 post infection for 5 days measured on day 28 post treatment; assay type: functional; conditions: in the assay text read “day 1 post treatment” for “day 28 post treatment”
Procedure, shortened: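 Body weight change is given as percent of the mean preinfection weight (n=3 per group). It was recorded at day 0 p.t., day 28 p.t. and end point. Oral gavage was once daily: 5 days from day 7 p.i., or 10 days from day 28 p.i.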

[12] = tested on: Trypanosoma brucei rhodesiense; assay: Antitrypanosomal activity against Trypanosoma brucei rhodesiense infected in vervet monkey 484 assessed as time to detect CSF parasitosis at 1 mg/kg, po administered on day 7 post infection for 5 days measured after 7 to 14 days; assay type: functional; procedure, shortened: as §1
[13] = tested on: Trypanosoma brucei rhodesiense; assay: Antimicrobial activity against Trypanosoma brucei rhodesiense infected in vervet monkeys assessed as cure from infection at 10 mg/kg, po administered on day 7 post infection for 5 days; assay type: functional, organism-based; set-up: dose 10 mg/kg; procedure, shortened: as §3
[14] = tested on: Trypanosoma brucei rhodesiense; assay: Antitrypanosomal activity against Trypanosoma brucei rhodesiense infected in vervet monkey 471 assessed as time to detect CSF parasitosis at 10 mg/kg, po administered on day 14 post infection for 5 days measured after 7 to 14 days; assay type: functional, organism-based; set-up: dose 10 mg/kg
[15] = tested on: Trypanosoma brucei rhodesiense; assay: Antitrypanosomal activity against Trypanosoma brucei rhodesiense infected in vervet monkey 501 assessed as time to detect CSF parasitosis at 10 mg/kg, po administered on day 28 post infection for 10 days measured after 7 to 14 days; assay type: functional, organism-based; set-up: dose 10 mg/kg; procedure, shortened: as §1
[16] = tested on: Trypanosoma brucei rhodesiense; assay: Antitrypanosomal activity against Trypanosoma brucei rhodesiense infected in vervet monkey assessed as change in packed cell volume at 10 mg/kg, po administered on day 7 post infection for 5 days measured on day 28 post treatment; assay type: functional
Procedure, shortened: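 Vervet monkeys, three per group, were infected intravenously with T. b. rhodesiense KETRI 2537. From day 7 p.i., a drug suspension was given by oral gavage once daily for 5 consecutive days. Packed cell volume was expressed as % change from the group's mean preinfection value. PCV was read at day 0 p.t., day 28 p.t. and endpoint, with follow-up to 180 days p.t.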

[17] = tested on: Trypanosoma brucei rhodesiense; assay: Antitrypanosomal activity against Trypanosoma brucei rhodesiense infected in vervet monkey 485 assessed as time to detect parasitemia in wet films of blood at 1 mg/kg, po administered on day 7 post infection for 5 days by hematocrit centrifugation technique; assay type: functional; procedure, shortened: as §2
[18] = tested on: Trypanosoma brucei rhodesiense; assay: Antitrypanosomal activity against Trypanosoma brucei rhodesiense infected in vervet monkey assessed as change in packed cell volume at 10 mg/kg, po administered on day 14 post infection for 5 days measured on day 28 post treatment; assay type: functional
[19] = tested on: Trypanosoma brucei rhodesiense; assay: Antitrypanosomal activity against Trypanosoma brucei rhodesiense infected in vervet monkey 482 assessed as time to detect parasitemia in wet films of blood at 3 mg/kg, po administered on day 7 post infection for 5 days by hematocrit centrifugation technique; assay type: functional; procedure, shortened: as §2
[20] = tested on: Trypanosoma brucei rhodesiense; assay: Antitrypanosomal activity against Trypanosoma brucei rhodesiense infected in vervet monkey 520 assessed as time to detect CSF parasitosis at 10 mg/kg, po administered on day 28 post infection for 10 days measured after 7 to 14 days; assay type: functional; procedure, shortened: as §1
[21] = tested on: Trypanosoma brucei rhodesiense; assay: Antitrypanosomal activity against Trypanosoma brucei rhodesiense infected in vervet monkey 463 assessed as time to detect CSF parasitosis at 1 mg/kg, po administered on day 7 post infection for 5 days measured after 7 to 14 days; assay type: functional, organism-based; set-up: dose 1 mg/kg; procedure, shortened: as §1
[22] = tested on: Trypanosoma brucei rhodesiense; assay: Antitrypanosomal activity against Trypanosoma brucei rhodesiense infected in vervet monkey 483 assessed as time to detect CSF parasitosis at 3 mg/kg, po administered on day 7 post infection for 5 days measured after 7 to 14 days; assay type: functional; procedure, shortened: as §1
[23] = tested on: Trypanosoma brucei rhodesiense; assay: Antitrypanosomal activity against Trypanosoma brucei rhodesiense infected in vervet monkey 485 assessed as time to detect CSF parasitosis at 1 mg/kg, po administered on day 7 post infection for 5 days measured after 14 to 21 days by microscopy; assay type: functional; procedure, shortened: as §1
[24] = tested on: Trypanosoma brucei rhodesiense; assay: Antitrypanosomal activity against Trypanosoma brucei rhodesiense infected in vervet monkey assessed as change in packed cell volume at 1 mg/kg, po administered on day 7 post infection for 5 days; assay type: functional
Procedure, shortened: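 Packed cell volume change is given as percent of the mean preinfection PCV in 3 monkeys. It was recorded at day 0 p.t., day 28 p.t. and end point, after 5 daily oral gavage doses starting day 7 p.i.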

Q: `CONC(=N)c1ccc(-c2ccc(-c3ccc(C(=N)NOC)cc3)o2)cc1` [PAFURAMIDINE] was tested. Which Time [1] did it give?
A: The Time was 14 days.

Q: And the Time [2]?
A: Its Time is 4 days.

Q: What about the Time [3] of the same molecule?
A: The Time was “Active”.

Q: What about the Activity [4] of the same molecule?
A: Its Activity is “Active”.

Q: And the Activity [5]?
A: The Activity was “inactive”.

Q: What about the Time [6] of the same molecule?
A: The Time was “inactive”.

Q: What about the Time [7] of the same molecule?
A: Its Time is “Active”.

Q: And the Time [8]?
A: The Time was 55 days.

Q: And the Time [9]?
A: The Time was 73 days.

Q: And the Time [10]?
A: The Time was 56 days.

Q: And the Activity [11]?
A: Its Activity is -2.1%.

Q: And the Time [12]?
A: Its Time is 7 days.

Q: And the Activity [13]?
A: Its Activity is “Active”.

Q: And the Time [14]?
A: The Time was “inactive”.

Q: And the Time [15]?
A: The Time was “inactive”.

Q: And the Activity [16]?
A: The Activity was -1.6%.

Q: And the Time [17]?
A: Its Time is 3 days.

Q: What about the Activity [18] of the same molecule?
A: Its Activity is -13.5%.

Q: What about the Time [19] of the same molecule?
A: Its Time is 79 days.

Q: What about the Time [20] of the same molecule?
A: The Time was 119 days.

Q: What about the Time [21] of the same molecule?
A: Its Time is “inactive”.

Q: What about the Time [22] of the same molecule?
A: Its Time is 69 days.

Q: What about the Time [23] of the same molecule?
A: The Time was 21 days.

Q: What about the Activity [24] of the same molecule?
A: The Activity was -4.3%.
